Experimental findings from ChEMBL document CHEMBL1154067, “Antiviral and cytotoxic activities of aminoarylazo compounds and aryltriazene derivatives” (Bioorg Med Chem, 2009) are described below.

pEC50: −log10 of the molar value. Active and inactive are the calls of the source.

The test system of data set [1] is Respiratory syncytial virus. Description: Antiviral activity against Respiratory syncytial virus A2 infected in Vero-76 cells after 5 days by plaque reduction assay. The following applies: human respiratory syncytial virus, A2, Vero 76, 120 h. In kind it is functional, organism-based.
Data set [2] in a line: Cytotoxicity against hamster BHK21 cells assessed as reduction in cell viability after 48 to 96 hrs by MTT assay. Type of data set: cell-based, Mesocricetus auratus, BHK-21. The following applies: bhk-21. Summed up: (§1)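 Mock-infected cells in maintenance medium, MDBK at 6 × 10^5 and BHK at 1 × 10^6 cells/mL initial density, with or without serial compound dilutions. Run in parallel with antiviral assays. Viability by MTT after 48–96 h at 37 °C, 5% CO2. CC50 = concentration reducing viability 50%.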

The next data set concerns Vaccinia virus. The data set is described as follows: Antiviral activity against Vaccinia virus after 3 days by plaque reduction assay. In kind it is functional, organism-based. The following applies: Orthopoxvirus vaccinia. In general terms: In a plaque reduction assay, fewer plaques than in the control indicate reduced infectivity or spread.
Data set [3] deals with Human immunodeficiency virus 1. The data set is described as follows: Antiviral activity against HIV1 infected in human MT4 cells assessed as inhibition of virus-induced cytopathicity after 4 days by MTT assay. In kind it is functional, organism-based. (In general: Damage to the host cells serves as the signal in cytopathic effect assays.)
Data set [4] can be described thus: Cytotoxicity against MDBK cells after 48 to 96 hrs by MTT assay. Type of data set: cell-based, Bos taurus. The following applies: cattle, mdbk. A digest of the protocol:
as §1

Data set [5] deals with Mammalian orthoreovirus 1. Description: Antiviral activity against Reovirus-1 infected in BHK-21 cells assessed as inhibition of virus-induced cytopathicity after 3 to 4 days by MTT assay. Type of data set: functional, organism-based. The following applies: Mammalian orthoreovirus 1, BHK-21. Summed up: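 BHK-21 cells seeded at 5 × 10^4 cells/well, grown overnight to confluent monolayers at 37 °C in 5% CO2, then infected at m.o.i. 0.01 in serum-free medium. One hour later, MEM Earle's with 1% final inactivated FCS added, with or without serial compound dilutions. Viability read by MTT after 3–4 days at 37 °C. EC50 is the concentration giving 50% protection from cytopathogenicity.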

A further data set has as its system Human alphaherpesvirus 1. The data set is described as follows: Antiviral activity against HSV1 infected in Vero-76 cells after 3 days by plaque reduction assay. Type of data set: functional, organism-based. The note with it: Human alphaherpesvirus 1, Vero 76, 72 h.
Another data set concerns Vero. The data set is described as follows: Cytotoxicity against african green monkey Vero 76 cells by crystal violet staining. In kind it is cell-based. The note with it: chlorocebus sabaeus, vero. A digest of the protocol:
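Mock-infected Vero 76 seeded at 4 × 10^5 cells/mL, run in parallel with plaque assays, with or without serial compound dilutions. Cell number of monolayers determined by crystal violet staining. CC50 = concentration reducing viable cell number 50%.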

Data set [6] has as its system Vesicular stomatitis virus. The data set is described as follows: Antiviral activity against Vesicular stomatitis virus after 2 days by plaque reduction assay. In kind it is functional, organism-based.
The subject of the next data set is Yellow fever virus. The data set is described as follows: Antiviral activity against Yellow fever virus infected in BHK-21 cells assessed as inhibition of virus-induced cytopathicity after 3 to 4 days by MTT assay. Type of data set: functional, organism-based.
The next data set deals with MT4. The data set is described as follows: Cytotoxicity against human MT4 cells after 96 hrs by MTT assay. Type of data set: cell-based. The following applies: mt4, 96 h. A digest of the protocol:
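Exponentially growing mock-infected MT-4 seeded at 1 × 10^5 cells/mL in RPMI-1640 with 10% FCS, penicillin and streptomycin. Incubated with or without serial compound dilutions at 37 °C, 5% CO2. Viability by MTT after 96 h. CC50 = concentration reducing viability 50%.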
In general terms: Formazan colour is commonly taken as a measure of viable cells.

The test system of another data set is Coxsackievirus B2. The data set is described as follows: Antiviral activity against Coxsackie virus type B2 virus infected in african green monkey Vero-76 cells after 3 days by plaque reduction assay. Type of data set: functional, organism-based. The note with it: Enterovirus B, Vero 76, 72 h. A digest of the protocol: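 Vero 76 cells seeded at 2 × 10^5 cells/well, grown overnight to confluence at 37 °C in 5% CO2, then infected at 50–100 PFU/well. Unadsorbed virus removed. Overlay of DMEM with 1% inactivated FCS and 0.75% methylcellulose, with or without serial compound dilutions. After 3 days at 37 °C, fixed and stained with crystal violet in PBS/50% ethanol; plaques counted. EC50 is the concentration reducing plaque number by 50%.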

Another data set deals with Poliovirus 1. Description: Antiviral activity against Human poliovirus 1 strain Sabin after 2 days by plaque reduction assay. Type of data set: functional. The following applies: for pEC50: Enterovirus C, 48 h.
Data set [7] deals with Bovine viral diarrhea virus 1. Description: Antiviral activity against Bovine viral diarrhea virus infected in MDBK cells assessed as inhibition of virus-induced cytopathicity after 3 to 4 days by MTT assay. In kind it is functional, organism-based. The following applies: Bovine viral diarrhea virus isolates and strains.

In the case of `Fc1ccc(F)c(/N=N/Nc2cccc(C(F)(F)F)c2)c1`, the negative-log EC50 (pEC50) in [1] is 5.00; in data set [5] it was less than 4.00; with Human alphaherpesvirus 1 it was less than 4.10; in the data set with Yellow fever virus, 4.10; with Coxsackievirus B2, less than 4.10; with Poliovirus 1 it was less than 4.10. Further, the negative logarithm of the EC50 (pEC50) in data set [7] was less than 4.00. For the same compound, the CC50 in [2] is more than 100 µM; in [4], more than 100 µM; in the data set on Vero, 80 µM; in the data set on MT4 it was more than 100 µM. For the same compound, the outcome (in the data set with Vaccinia virus; in [6]) was inactive. In data set [3], the inhibition entry was “inactive”.

With `O=[N+]([O-])c1cccc(/N=N/Nc2ccccc2)c1`, the negative-log EC50 (pEC50) was less than 4.48 in data set [1]; less than 4.42 in [5]; less than 4.48 in the data set on Human alphaherpesvirus 1; less than 4.42 with Yellow fever virus; less than 4.48 with Coxsackievirus B2; less than 4.48 with Poliovirus 1. Moreover, in [7], the negative logarithm of the EC50 (pEC50) is 4.72. Further, the CC50 is 38 µM in data set [2], 94 µM in data set [4], 33 µM with Vero and 40 µM with MT4. The result (with Vaccinia virus; in [6]) was inactive. For the same compound, in [3], the inhibition result is “inactive”.

For the compound `FC(F)(F)c1cccc(N/N=N/c2ccccc2)c1`, the negative-log EC50 (pEC50) in [1] is 5.52; in data set [5] it was less than 4.00; in the data set with Human alphaherpesvirus 1 it was less than 4.82; in the data set with Yellow fever virus, not above 4.00; with Coxsackievirus B2, 5.10; with Poliovirus 1 it was less than 4.82. For the same compound, the negative-log EC50 (pEC50) in [7] was less than 4.00. Also, the cytotoxic concentration (CC50) in [2] is more than 100 µM; in [4], more than 100 µM; in the data set on Vero, 15 µM; with MT4, more than 100 µM. Moreover, the result (in the data set on Vaccinia virus; in data set [6]) was inactive. Further, in [3], the inhibition result was “inactive”.

For the compound `Cc1ccc(/N=N/N(C)c2ccccc2)cc1`, the pEC50 was less than 4.24 in data set [1]; less than 4.00 in data set [5]; less than 4.24 in the data set on Human alphaherpesvirus 1; less than 4.00 in the data set on Yellow fever virus; less than 4.24 in the data set on Coxsackievirus B2; less than 4.24 in the data set with Poliovirus 1. In addition, the pEC50 in data set [7] was less than 4.00. The 50% cytotoxic concentration (CC50) is more than 100 µM in data set [2], more than 100 µM in [4], 58 µM with Vero and 45 µM with MT4. In addition, the outcome (in the data set with Vaccinia virus; in data set [6]) was inactive. Moreover, the inhibition entry in data set [3] is “inactive”.

Take `Cc1c(/N=N/c2ccccc2)ccc(NC[C@@H]2CCCN3CCCC[C@H]23)c1C`: the pEC50 in data set [1] was less than 4.22; in data set [5], less than 4.33; with Human alphaherpesvirus 1, less than 4.22; in the data set on Yellow fever virus, 5.05; in the data set on Coxsackievirus B2, less than 4.22; in [7], 5.60. The CC50 in data set [2] was determined as 47 µM; in [4] it was 48 µM; in the data set with Vero, 60 µM; with MT4 it was 31 µM. For the same compound, the outcome (in the data set with Vaccinia virus; in [6]; in the data set on Poliovirus 1) was inactive. Also, in data set [3], the inhibition entry was “inactive”.

Consider `CN(C)CCCN(/N=N/c1ccc([N+](=O)[O-])cc1)c1ccccc1`, for which the negative logarithm of the EC50 (pEC50) was less than 4.40 in [1]; less than 4.44 in [5]; less than 4.40 with Human alphaherpesvirus 1; not above 4.44 with Yellow fever virus; less than 4.40 with Coxsackievirus B2; less than 4.40 in the data set on Poliovirus 1. The pEC50 in data set [7] was not above 4.41. Moreover, the half-maximal cytotoxic concentration (CC50) in data set [2] was 36 µM; in data set [4] it was 39 µM; with Vero it was 40 µM; in the data set on MT4, 20 µM. Also, the result (in the data set with Vaccinia virus; in data set [6]) was inactive. In data set [3], the inhibition entry is “inactive”.

`O=[N+]([O-])c1cccc(/N=N/Nc2cccc([N+](=O)[O-])c2)c1`: the pEC50 (in [1]; in [5]; with Human alphaherpesvirus 1; in the data set on Yellow fever virus; with Coxsackievirus B2; in the data set on Poliovirus 1) was less than 4.00 in each case. The pEC50 in data set [7] was less than 4.00. Moreover, the CC50 (in data set [2]; in data set [4]; in the data set with Vero; in the data set on MT4) was more than 100 µM each time. Besides, the outcome (with Vaccinia virus; in [6]) was inactive. Moreover, in data set [3], the inhibition result was “inactive”.

For the compound `CN(C)CCCN(/N=N/c1cc(F)ccc1F)c1cccc(C(F)(F)F)c1`, the negative logarithm of the EC50 (pEC50) was less than 4.52 in data set [1]; less than 4.27 in data set [5]; less than 4.52 in the data set with Human alphaherpesvirus 1; less than 4.27 in the data set with Yellow fever virus; less than 4.52 in the data set with Coxsackievirus B2; less than 4.52 in the data set on Poliovirus 1. Besides, the negative-log EC50 (pEC50) in data set [7] was 4.05. For the same compound, the cytotoxic concentration (CC50) in data set [2] was 54 µM; in data set [4], more than 100 µM; in the data set on Vero it was 30 µM; in the data set with MT4 it was 16 µM. Moreover, the result (in the data set with Vaccinia virus; in data set [6]) was inactive. Moreover, the inhibition entry in [3] was “inactive”.

Regarding `FC(F)(F)c1cccc(/N=N/c2ccc(NC[C@@H]3CCCN4CCCC[C@H]34)c3c2CCCC3)c1`, the pEC50 in data set [1] was less than 4.30; in [5], less than 4.85; in the data set on Human alphaherpesvirus 1, less than 4.30; in the data set on Yellow fever virus it was less than 4.85; with Coxsackievirus B2, less than 4.30; in [7], 5.15. Further, the half-maximal cytotoxic concentration (CC50) in data set [2] is 14 µM; in data set [4], 30 µM; in the data set on Vero it was 50 µM; in the data set on MT4 it was 15 µM. Besides, the result (with Vaccinia virus; in data set [6]; with Poliovirus 1) was inactive. The inhibition result in data set [3] is “inactive”.

As to `CN(C)CCCN(/N=N/c1cccc([N+](=O)[O-])c1)c1ccccc1`, the pEC50 is less than 4.40 in data set [1]; less than 4.27 in data set [5]; 4.52 with Human alphaherpesvirus 1; 4.62 in the data set with Yellow fever virus; less than 4.40 in the data set on Coxsackievirus B2; less than 4.40 in the data set with Poliovirus 1. In addition, in data set [7], the pEC50 was less than 4.43. Also, the CC50 in data set [2] was determined as 54 µM; in [4] it was 37 µM; in the data set with Vero, 40 µM; in the data set on MT4, 14 µM. Also, the result (with Vaccinia virus; in [6]) was inactive. Further, the inhibition result in data set [3] is “inactive”.

Take `FC(F)(F)c1cccc(N(C[C@@H]2CCCN3CCCC[C@H]23)/N=N/c2ccccc2)c1`: the negative-log EC50 (pEC50) in [1] is less than 4.12; in [5], less than 4.40; in the data set with Human alphaherpesvirus 1, less than 4.12; in the data set with Yellow fever virus, 4.64; with Coxsackievirus B2, less than 4.12; in the data set with Poliovirus 1, less than 4.12. Also, the negative-log EC50 (pEC50) in data set [7] was less than 4.66. Besides, the half-maximal cytotoxic concentration (CC50) in data set [2] stood at 40 µM; in data set [4] it was 22 µM; with Vero it was 75 µM; in the data set on MT4 it was 17 µM. Moreover, the result (in the data set on Vaccinia virus; in data set [6]) was inactive. Besides, the inhibition entry in [3] is “inactive”.

One may read the pEC50 as the EC50 on a negative log10 scale, so that one unit is a factor of ten. For orientation: CC50 means the concentration that lowers cell viability or growth by half.
